Compound activity from PubChem BioAssay.
FID counter: displaces DNA intercalator in HCV helicase counter-screen; actives 0.17% (n = 290,000); DNA fluorescent intercalator displacement, fluorescence; AID 1845; inhibition, % at 7.9 µM; in the data active = inhibition above about 37%;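 also: 0% = vehicle and 100% = reference compound; higher means more ethidium bromide displaced from hairpin DNA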
FGF22 binding: shifts melting point of recombinant human FGF22; activity (Tm shift, normalised), % at 9.99 µM; recombinant FGF22 thermal shift, SYPRO orange fluorescence; percent of sucrose octasulfate shift, DMSO zero; Q9HCT0; AID 651658; actives 1.5% (n = 340,000);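 active = mean Tm shift, scaled 0 neutral to 100 positive control, at about 1.3% or above, every replicate too, limit read from the data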
Target sequence (Q9HCT0 whole entry, looked up): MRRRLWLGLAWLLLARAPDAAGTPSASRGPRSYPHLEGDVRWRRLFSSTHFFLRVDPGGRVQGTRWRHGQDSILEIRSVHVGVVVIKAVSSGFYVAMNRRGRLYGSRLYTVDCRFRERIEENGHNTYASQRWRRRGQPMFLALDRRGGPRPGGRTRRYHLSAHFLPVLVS
HCV NS3 hel inh: HCV NS3 helicase inhibition. inhibition, % at 10.9 µM. AID 1800. NS3 helicase DNA unwinding, Cy5 molecular beacon fluorescence. actives 0.56% (n = 290,000);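 active = inhibition above the mean of all tested compounds plus 3 SD, set per campaign, cut at about 35% in these data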;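 also: 0% = DMSO wells and 100% = thioflavine S control wells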
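Assay system: hepatitis C virus NS3 helicase domain fragment enzyme. Also added: annealed dual-labelled DNA beacon duplex, ATP-started. Timing: 1 h reaction at 25 °C, ATP-initiated. Technique: Cy5 fluorescence at 0 and 60 min, beacon hairpin quenching. Evaluation: % inhibition of unwinding. Replication: one well per compound.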
EBNA-1 inh: blocks EBNA-1 binding to DNA; EBNA-1 DNA binding, fluorescence polarization; inhibition, % at 14.8 µM; actives 0.34% (n = 300,000); AID 1950; in the data active = inhibition above about 28%
NR3A LBD binder: modulates the human NR3A ligand-binding domain | NR3A LBD differential scanning fluorimetry, Tm shift; 0% = protein alone, 100% = glycine-bound protein | Tm shift relative to glycine control, % at 25 µM | actives 2.5% (n = 340,000) | AID 1259313;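 active = melting temperature shift of at least 10% of the positive control shift, at one fixed dose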
ZTA counter: counter-screen for EBNA-1 inhibitors: inhibitors of Epstein-Barr virus ZTA | P03206 | ZTA-DNA binding, fluorescence polarization | inhibition, % at 11 µM | actives 0.15% (n = 320,000) | AID 2234; in the data active = inhibition above about 33%
Target sequence (P03206 whole entry, looked up): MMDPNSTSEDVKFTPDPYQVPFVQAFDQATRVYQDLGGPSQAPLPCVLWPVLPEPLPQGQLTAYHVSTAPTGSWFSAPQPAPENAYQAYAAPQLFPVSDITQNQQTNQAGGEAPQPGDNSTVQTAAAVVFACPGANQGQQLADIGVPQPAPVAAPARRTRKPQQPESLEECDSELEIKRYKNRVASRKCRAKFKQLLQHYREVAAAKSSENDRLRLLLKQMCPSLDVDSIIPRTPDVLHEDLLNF
The depositor's hits bear a star; . = no result given. Sampled rows, rich in hits. Any-hit rate of the full collection: about 3.6%.

SMILES	FID counter	FGF22 binding	HCV NS3 hel inh	EBNA-1 inh	NR3A LBD binder	ZTA counter
CC1(C)C2CC=C(/C=N/NC(=O)c3ccc(O)cc3)C1C2 (configuration not stated)	-6.5	.	8.1	-12.4	-20.8	-25.8
COc1ccc(Cl)cc1-c1nc(-c2ccc(NC(=O)c3cccs3)cc2)no1	-0.8	.	-2.2	2.2	35.2*	9.1
O=C(c1ccc(COc2ccc(Br)cc2)o1)N1N=C(C(F)F)CC1(O)C(F)F (configuration not stated)	-10.7	-0.1	-13.3	8.2	19.2*	-6.2
O=C(Nc1ccccc1)Nc1cccc(Cl)c1	-0.1	.	-1.7	-17.2	29.1*	-9.6
CC(=O)Oc1ccc(C(=O)Cc2ccc3ccccc3n2)c(O)c1C	-3.9	0.1	13.6	13.5	11.6*	8.5
COc1ccc(C2(c3ccc(OC)cc3)NC(=O)N(CC(=O)NCC(C)c3ccccc3)C2=O)cc1 (configuration not stated)	.	-0.2	.	.	25.4*	9.4
CO[C@H]1CN(C)C(=O)c2cc(C#N)ccc2OCC[C@@H]2CC[C@H](OC)[C@@H](CN(C)C(=O)[C@H]1C)O2	.	0.1	.	.	.	.
C[C@H](CO)N1C[C@H](C)[C@@H](CN(C)CC2CCCCC2)Oc2ccc(NC(=O)Nc3ccccc3)cc2C1=O	.	0.0	.	.	.	.
Cn1cnc(S(=O)(=O)N[C@@H]2CC[C@H](CC(=O)Nc3ccc(-c4ccccc4)cc3)O[C@@H]2CO)c1	.	-0.2	.	.	.	.
CN(C)CCCNC(=O)[C@@H]1[C@@H](CO)[C@@H]2Cn3c(ccc(C4=CCCC4)c3=O)[C@H]1N2Cc1cocn1	.	-0.2	.	.	.	.
C[C@H](O)C#Cc1ccc2c(c1)O[C@H](CN(C)Cc1ccc(-c3ccccc3)cc1)[C@H](C)CN([C@@H](C)CO)S2(=O)=O	.	-0.6	.	.	.	.
Cn1nnc2cc(NC(=O)Nc3cccc(Cl)c3)ccc21	-0.4	0.0	-1.5	-7.2	27.4*	5.9
CC(C)(C)c1ccc(OCCNC(=O)Cc2ccc(F)cc2)cc1	-17.4	1.6*	2.1	6.6	-4.6	-15.4
COc1ccc(/C=N/NC(=O)c2cccc([N+](=O)[O-])c2)c2ccccc12	1.3	0.3	12.2	-13.1	33.7*	-5.5
CCN(CC)CCNS(=O)(=O)c1ccc(Cl)cc1	3.4	.	-2.4	-9.6	1.2	2.7
CC(C)C(=O)Nc1cccc(NC(=S)NC(=O)c2ccc3c(c2)OCO3)c1	-12.6	0.0	3.7	12.6	11.6*	-5.2
CCN(CC)CCNC(=O)c1ccc(NC(=O)c2ccc(COc3ccccc3)cc2)cc1	38.2*	0.7	-38.5	.	-1.6	.
OC(COCc1ccc2c(c1)OCO2)CN1CCN(Cc2ccccc2)CC1 (configuration not stated)	4.8	.	-3.7	-0.6	0.0	16.0
CC(C)c1onc(C(=O)N(C)Cc2ccccc2)c1[N+](=O)[O-]	-5.2	0.0	-2.9	8.7	-7.0	39.0*
CCC(=O)N1CC(=O)N2[C@@H](CO)[C@@H](c3ccc(C#CC4CCCCC4)cc3)[C@@H]2C1	.	-0.5	.	.	.	.
CCCSc1nc2ccccc2n1CC(=O)O	0.0	0.2	-19.4	3.9	-0.8	-1.7
O=C(NCc1ccco1)c1ccc(S(=O)(=O)N2CCCCC2)cc1	-26.1	43.6*	20.0	4.5	0.3	0.8
COc1cccc(-c2ccc3n(c2=O)C[C@@H]2[C@@H](CO)[C@H](C(=O)N(C)C)N(C(=O)C4CC4)[C@H]32)c1	.	-0.1	.	.	.	.
Nc1nc2c(c(=O)[nH]1)C(c1ccccc1)C1=C(N2)c2ccccc2C1=O (configuration not stated)	0.7	0.3	20.4	-7.9	-0.8	-0.5
CCCc1c(C)nn(C(=O)/C(C#N)=N/Nc2ccccc2[N+](=O)[O-])c1C	4.0	-0.1	-5.1	-14.1	14.6*	-3.5
SMILES	FID counter	FGF22 binding	HCV NS3 hel inh	EBNA-1 inh	NR3A LBD binder	ZTA counter
C[C@H]1CN([C@@H](C)CO)C(=O)c2cccc(NC(=O)Nc3ccc4c(c3)OCO4)c2O[C@H]1CN(C)CC1CCCCC1	.	-0.5	.	.	.	.
CCC(=O)NC(NC(=S)Nc1ccccc1Br)C(Cl)(Cl)Cl (configuration not stated)	-5.0	-0.3	1.0	4.3	1.6	5.6
O=C(C[C@H]1CC[C@@H]2[C@H](COC[C@@H](O)CN2C(=O)c2ccncc2)O1)NCc1cccc(F)c1	.	0.3	.	.	.	.
CSc1nc2ccccc2n1Cc1cccc([N+](=O)[O-])c1	2.1	44.0*	5.9	11.8	-2.9	-0.4
C[C@H](CO)N1C[C@H](C)[C@@H](CN(C)C(=O)Nc2cccc3ccccc23)Oc2ccc(NC(=O)C3CCCCC3)cc2CC1=O	.	-0.4	.	.	.	.
CO[C@@H]1CN(C)C(=O)c2ccc(NC(C)=O)cc2OC[C@H](C)N(C(=O)C2CCOCC2)C[C@@H]1C	.	-0.2	.	.	.	.
CCCc1cn(CC[C@H]2CC[C@H](NS(=O)(=O)c3ccccc3Cl)[C@@H](CO)O2)nn1	.	-0.2	.	.	.	.
O=C(COC(=O)CCC(=O)c1ccc(Cl)cc1)NCc1ccc(F)cc1	.	43.1*	.	.	1.1	.
O=C(c1ccccc1)c1cnc[nH]1	-3.0	-0.1	-2.0	6.7	-1.4	8.7
Cc1cc(C(=O)N/N=C/c2ccc(-c3ccc(C)c(Cl)c3)o2)n[nH]1	-1.3	0.0	-2.4	12.6	14.6*	10.4
C/C(=N\NC(=O)c1cccnc1)c1cccc([N+](=O)[O-])c1	-7.0	43.3*	-1.4	-12.6	0.0	-14.2
C/C(=N\NC(=O)c1ccc([N+](=O)[O-])cc1)c1cccc([N+](=O)[O-])c1	-1.6	0.4	-0.4	-3.2	-0.9	-11.6
C[C@@H]1CN([C@@H](C)CO)C(=O)c2cc(NS(=O)(=O)c3ccc(Cl)cc3)ccc2O[C@H]1CN(C)C	.	0.0	.	.	.	.
Cc1ccc(Oc2ccc(C(=O)NC3CCSC3=O)cn2)cc1 (configuration not stated)	-4.0	.	3.6	10.0	11.0*	-7.2
Cc1nnc(N=c2ssnc2Cl)o1	.	-0.2	.	.	21.3*	2.2
O=C1N=c2ccccc2=C1c1sc(=S)n(-c2ccc(O)cc2)c1O	3.3	0.4	-4.9	3.6	29.0*	-18.1
C=CCn1c(SCC(=O)Nc2ccccc2-c2ccccc2)nc2cc(C(=O)O)ccc2c1=O	-28.5	43.3*	5.9	-11.4	0.3	14.2
Cc1ccccc1-c1nc(-c2ccc(NC(=O)c3ccc(Br)o3)cc2)no1	-1.7	.	4.1	23.3	28.9*	12.0
CCOC(=O)c1cccc(P(C)(C)=O)c1	-0.5	0.1	2.2	-2.8	22.2*	13.2
CNC[C@H]1OCCCC[C@@H](C)Oc2ccc(NC(=O)Nc3ccc(F)cc3)cc2C(=O)N([C@@H](C)CO)C[C@H]1C	.	-0.2	.	.	.	.
C/C=C/c1ccc2c(c1)O[C@H](CN(C)C(=O)Nc1cccc(F)c1)[C@H](C)CN([C@H](C)CO)S2(=O)=O	.	0.2	.	.	.	.
Cc1ccc(-c2nn(CCC(=O)O)cc2/C=C\C(=O)c2ccc(Br)cc2)cc1	-7.5	15.3*	-32.5	-0.3	0.8	17.0
CCCCOc1ccc(CONS(=O)(=O)c2ccc(NC(C)=O)cc2)cc1Cl	-4.2	0.3	-84.1	9.8	28.1*	0.4
